Here are results for 95 compounds from ChEMBL document CHEMBL4513216, “Probing the Open Global Health Chemical Diversity Library for Multistage-Active Starting Points for Next-Generation Antimalarials” (ACS Infect Dis, 2020).

This series is described as follows: Toxicity liver stage against HepG2, at 10uM. The series is classed as cell-based. Set-up: test concentration 10 uM, cell line HepG2-A16-CD81EGFP. To be noted: human, HepG2-A16-CD81EGFP cells; read-out: INHIBITION
The essentials: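 Uninfected HepG2-A16-CD81EGFP cells, 3 × 10^3 per well, 1536-well, plated on prespotted compound at 10 μM final, parasite-free screening media added to match infected plates; puromycin 10 μM positive, DMSO 0.5% negative; run in parallel with 48 h PbLuc assay at 37 °C, 5% CO2; viability by CellTiter-Glo luminescence, normalized to controls.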
Take `F[C@@H]1CN(Cc2nccs2)C[C@@H]1OCc1nc2cnccc2[nH]1`: the cytotoxicity at 10 µM came to 4.15%.
As for `Cn1nc(Br)nc1Sc1ccccc1NC(=O)C1CC1`, the figure is 3.62%; as for `O=C(NC1CCCCC1)c1cc(Br)cnc1N1CCCCC1`, 2.22%; as for `COc1nn(C)cc1C(=O)N1CCC(c2nnc(C(C)C)o2)CC1`, 13.5%.
As for `O=C(NCc1c(F)cccc1F)C1CN(C(=O)c2cnccn2)C1`, the figure is -12.2%; as for `CCOC(=O)CNC(=O)C1CN(C(=O)c2cnccn2)C1`, 2.63%; as for `O=C(Cc1cccs1)NCC1(O)CCc2ccccc2C1` (stereo not given), -10.1%.
As for `CCS(=O)(=O)N1CCC2(CCN(CC(=O)N(C)C)C2=O)CC1`, the figure is 5.68%; as for `O=C(c1ccnnc1)N1C[C@@H](OCc2cccnc2)[C@H]2OCCC[C@H]21`, 5.03%.
As to `O=C(C1CCN(c2nc3nc[nH]c(=O)c3s2)CC1)N1CCCCC1`, the cytotoxicity at 10 µM was -5.55%.
Turning to `Cc1nn(C)c(=O)c2nn(-c3cccc(Cl)c3)c(C)c12`, the cytotoxicity at 10 µM was determined as 3.79%.
For `CC1(C)OCC(CNC(=O)c2cnn(-c3cc(Cl)ccc3Cl)c2N)O1` (stereo not given), the cytotoxicity at 10 µM stood at 2.84%.
As for `CC(C)N1CCc2c(C#N)c(NCc3ccco3)n3cnnc3c2C1`, the figure is -2.02%.
Regarding `CN1[C@H](Cn2cccn2)C[C@@H]2CN(C(=O)Cc3cccs3)CC[C@@H]21`, the cytotoxicity at 10 µM was found to be 9.58%.
`O=C1CC2(CCCCN2C(=O)c2ccsc2)CN1CC1CC1` (stereo not given): the cytotoxicity at 10 µM came out at 2.84%.
For the compound `Cc1cn([C@@H]2CC3(CCNCC3)OC[C@@]2(C)O)c(=O)[nH]c1=O`, the cytotoxicity at 10 µM is -5.6%.
For `O=C1CCOC[C@]2(CN(Cc3ccccc3)C[C@H]2c2ccccc2)N1`, the cytotoxicity at 10 µM is -14.1%.
Turning to `Cc1noc(C)c1-c1nc(C2CCCN(C(=O)CN)C2)ccc1CO` (stereo not given), the cytotoxicity at 10 µM was -3.11%.
Turning to `CCn1cc(S(=O)(=O)N2CCC(C3CCCCN(C)C3=O)CC2)c(C)n1` (stereo not given), the cytotoxicity at 10 µM was determined as 6.58%.
As for `CN([C@@H]1CC[C@@H](N2CCCC2)[C@@H]1O)S(=O)(=O)c1ccccc1`, the figure is -4.29%; as for `NC(=O)CN1CCCC(c2ccnc(Nc3ncccn3)c2)C1` (stereo not given), 10.1%.
As for `OC1(Cn2ccc3ccncc32)CCN(Cc2ccccn2)CC1`, the figure is 2.42%; as for `CC(C)C(=O)N1Cc2ccccc2CC2(CCCN2C)C1` (stereo not given), 4.51%.
Turning to `COc1cc(Br)c(S(=O)(=O)NC(=O)C(C)OC)cc1OC` (stereo not given), the cytotoxicity at 10 µM is -22.9%.
As for `Cc1ccccc1CN1CCCN(S(=O)(=O)N(C)C2CCCCC2)CC1`, the figure is 11.5%; as for `COc1cc(C(=O)O)ccc1OCC(=O)NCCc1ccccc1`, -10.6%.
As for `COC(=O)c1sc(C(NC(=O)c2ccccc2)C2CC2)nc1C` (stereo not given), the figure is 0.0726%.
As for `Cc1cccc(CCC(=O)Nc2ccnn2C2CCS(=O)(=O)C2)c1` (stereo not given), the figure is 0.499%; as for `O=C(NCCNc1ccccn1)NC1CCOC2(CCCCC2)C1` (stereo not given), -8.8%; as for `NC(=O)C1CN(c2ccc3cc(Br)ccc3n2)CCO1` (stereo not given), 4.94%.
`COCCn1cc(C(=O)N2CCCC2c2noc(C)n2)ccc1=O` (stereo not given): the cytotoxicity at 10 µM is -9.8%.
As for `Cc1ccc(NC(C)C(=O)N(C)Cc2cccc(F)c2)cc1C(N)=O` (stereo not given), the cytotoxicity at 10 µM amounted to 11.4%.
As for `Cc1c(Br)cccc1S(=O)(=O)NCc1ccnn1C`, the figure is 43%; as for `CCOc1ncccc1CNC(=O)CN1CCCCCC1=O`, 2.92%.
As for `CC(C)Cc1noc(CN2CCCN(C(=O)c3ccccc3Cl)CC2)n1`, the figure is -5.95%; as for `CCc1csc(C2CCCN(C(=O)c3ccc(OC)nc3)C2)n1` (stereo not given), 4.65%; as for `O=C(NCCc1nnc2n1CCC2)NCC1(c2ccccc2)CC1`, -7.35%.
As for `CN(C)S(=O)(=O)c1ccc2c(c1)N(Cc1nccn1C)CC2`, the figure is -3.42%; as for `CN(C(=O)CCc1ccsc1)S(C)(=O)=O`, 0.347%.
With `COc1ccc(C(C)NC(=O)Nc2nccs2)cc1OC` (stereo not given), the cytotoxicity at 10 µM amounted to 4.37%.
As for `CC(NC(=O)c1cccnc1N(C)C)c1ccccc1Br` (stereo not given), the figure is 17.7%.
As for `CCc1nc(CNC(C)(CO)C2CCCCC2)no1` (stereo not given), the figure is -13.1%; as for `CC(=O)N1CCN(C(=O)CNc2cccc(OC(F)F)c2C)CC1`, -11.4%; as for `Cc1cc(C)n(-c2ccc(C(C)NS(N)(=O)=O)cc2)n1` (stereo not given), -7.76%.
As for `O=C1CCN(C(=O)CCc2cc(Br)cs2)CCN1`, the figure is -2.1%.
`CCN(Cc1csc(CS(C)(=O)=O)n1)c1cccc(CO)c1`: the cytotoxicity at 10 µM was -10%.
Turning to `CC(Cn1cccn1)NCc1nc(-c2ccc3c(c2)OCO3)no1` (stereo not given), the cytotoxicity at 10 µM was -12.4%.
For the compound `O=C(Nc1ncn(Cc2cccc(Br)c2)n1)C1CCC1`, the cytotoxicity at 10 µM stood at 11.4%.
On to `c1cnc(N2CCc3onc(CN4CCCC4)c3C2)cn1`, for which the cytotoxicity at 10 µM is -3.09%.
As for `Cc1cc(C(=O)N2CCn3c(COCC4CCCC4)cnc3C2C)on1` (stereo not given), the figure is 3.18%; as for `NC(=O)c1cnc2n1CCN(C(=O)c1cccc(Cn3cccn3)c1)C2`, 4.35%.
Take `OC1(CN2CCC(Oc3cccc(C(F)(F)F)c3)CC2)CNCCOC1` (stereo not given): the cytotoxicity at 10 µM was -5.43%.
As for `CN(Cc1ccc(-n2cccn2)cc1)Cc1cnc(N(C)C)nc1`, the figure is -1.28%; as for `Cc1cc(C(=O)N2CCC(n3nc(C)cc3C)C2)c2ccc(F)cc2n1` (stereo not given), -5.08%.
As for `O=C1CCC2(CCCN(C(=O)c3ccoc3)C2)CN1Cc1ccncc1` (stereo not given), the figure is 3.06%; as for `COc1ccc(F)c(CNC2CCCc3nc(N(C)C)ncc32)c1` (stereo not given), 1.81%; as for `O=C(NCc1cnn2cccnc12)C1CC(=O)N(Cc2cccnc2)C1` (stereo not given), 8.21%.
As for `COc1ccc(OC)c(CNC2CCCc3nc(N(C)C)ncc32)c1` (stereo not given), the figure is -11.2%.
As for `CCc1nc(C)sc1CN1CCc2[nH]nc(-c3ccc(F)c(F)c3)c2C1`, the cytotoxicity at 10 µM worked out at 5.57%.
As for `COc1ccccc1N1CCN(Cc2ncc(C)c(OC)c2C)CC1=O`, the figure is 6.18%; as for `C=Cc1ccc(C(=O)N2CCCC(Nc3ccc(F)c(F)c3)C2)cc1` (stereo not given), -9.03%.
In the case of `CSc1ccccc1C(=O)N(C)Cc1nncn1C(C)C`, the cytotoxicity at 10 µM was determined as 3.92%.
As for `O=C(CCc1ccco1)N1CCC(Oc2ccccc2)(C(=O)O)CC1`, the figure is 1.46%.
As for `Cn1ccc2c(-c3ccc(NCCO)nn3)ccnc21`, the figure is -5.56%; as for `Cc1nc2ccccc2n1Cc1cc(C(=O)N(C)C2CCOCC2)no1`, 25.7%.
Consider `CCN(CC)CCn1ccnc1-c1[nH]cnc1C`, for which the cytotoxicity at 10 µM is -8.88%.
Take `CNS(=O)(=O)c1ccsc1C(=O)OC`: the cytotoxicity at 10 µM worked out at 7.54%.
As for `N[C@@H]1c2ccccc2C2(CCN(C(=O)c3ccc(Cl)cn3)CC2)[C@H]1O`, the figure is -2.21%.
As for `Cc1ccc(CN2CCN(C(=O)c3ccccc3O)C(C)C2=O)cc1` (stereo not given), the figure is 6.31%; as for `CNC(=O)COc1cccc(CNC(=O)c2c(C)noc2C(C)C)c1`, -2.8%; as for `O=C(Cc1cccc(F)c1)NCCNc1ncccn1`, -6.71%.
As for `Cc1nc(C)n(CC2CN(Cc3cccc4ccccc34)CCO2)n1` (stereo not given), the figure is -2.64%.
In the case of `Cc1noc(C)c1CCC(=O)N1CCCC(n2cccn2)C1` (stereo not given), the cytotoxicity at 10 µM is -7.81%.
For `Cn1cccc1C1CCCCCN1C(=O)c1ccc(NC2CC2)nc1` (stereo not given), the cytotoxicity at 10 µM is -9.24%.
As for `CCNc1cc2c(nn1)CCN(C(=O)c1cccc(CSC)c1)C2`, the figure is -12.7%.
As for `CN(Cc1noc(C2CC2)n1)C1CCN(CCn2cc(C#N)cn2)C1` (stereo not given), the figure is -9.1%; as for `Cc1nn(C)c(Cl)c1C1CCCN1C(=O)c1cccn1C` (stereo not given), -5.53%; as for `CC(=O)Nc1nc(C(=O)N2CCCC2Cn2cccn2)cs1` (stereo not given), -5.42%.
As for `Cc1cccc(C(=O)N(C)C2CCN(c3ccccn3)CC2)c1C`, the figure is 1.84%.
Turning to `Cc1noc(CN2CCN(C(=O)c3ccccn3)CC2)n1`, the cytotoxicity at 10 µM came out at 1.35%.
For `CCOCCCn1c(NC(=O)c2ccc(C)nc2)nc2ccccc21`, the cytotoxicity at 10 µM is -6.95%.
As for `Cc1nn(C)c(C)c1C1COCCN1C(=O)c1ccccc1` (stereo not given), the figure is -10.2%; as for `CN(CC(=O)N(C)C1CCCCC1)C1CCc2ccccc21` (stereo not given), -7.44%; as for `Cc1nccn1CCCC(=O)N1CCC(Nc2cccnn2)CC1`, -17.3%.
As for `CCCc1nnsc1C(=O)N1CCN(CC(O)C2CC2)CC1` (stereo not given), the figure is -7.78%; as for `c1ccc(N2CC[C@H](OCC3CC3)[C@@H]2Cc2cccnc2)nc1`, 7.53%; as for `CNC(=O)[C@H]1C[C@@H]2CN(C(=O)c3ccccn3)C[C@@H]2N1S(C)(=O)=O`, -1.37%.
In the case of `Cc1ccsc1CN1CC[C@H]2OCC[C@@]2(C(=O)N2CCCO2)C1`, the cytotoxicity at 10 µM was -4%.
As for `O=S(=O)(C1CC1)N1CCO[C@H]2[C@@H](Oc3cccnc3)CC[C@@H]21`, the figure is -5.96%; as for `O=C1CO[C@@H]2CN(CC3CCOCC3)C[C@H]2N1CC1CC1`, 1.57%; as for `Cc1nc(CN2CCO[C@@H]3CN(Cc4cccs4)C[C@@H]3C2)cs1`, 6.11%.
As for `CCN1Cc2ccccc2CC2(CCN(CC(=O)O)CC2)C1=O`, the figure is -4.87%; as for `COCCN1CCc2ncnc(OC(C)C)c2CC1`, 8.26%.
As for `COCC1CC2(CCN(Cc3cnn(C)c3)CC2)CN1C(C)C` (stereo not given), the figure is 2.91%.
In the case of `CC(C)CS(=O)(=O)N1C[C@@H]2C[C@H](C(=O)N(C)C)[C@H](C1)O2`, the cytotoxicity at 10 µM amounted to 8.66%.
